This is an account of results in ChEMBL document CHEMBL1148491, “Synthesis and pharmacological characterization of nicotinic acetylcholine receptor properties of (+)- and (-)-pyrido-[3,4-b]homotropanes” (J Med Chem, 2006).

Active and inactive are the calls of the source. The calls are words filed in the database; no cut-off is given here.

Experiment [1] is filed under the species Mus musculus. As to the kind of experiment: Hypothermia in mouse. Type of experiment: functional. A digest of the protocol: (§1)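 Rectal temperature in mice measured by thermistor probe inserted 24 mm, read just before and at several times after sc injection (saline vehicle). Readout is the before-after difference for each mouse; ambient temperature 21-24 °C.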

The target of experiment [2] is Neuronal acetylcholine receptor; alpha4/beta2 (Rattus norvegicus, UniProt P09483+P12390). The experiment can be described thus: Displacement of [3H]epibatidine from alpha-4-beta-2 nACHR in rat cerebral cortex. Format: tissue-based. In general terms: Displacement assays read how much labelled ligand stays bound in the presence of the test substance.
Neuronal acetylcholine receptor; alpha4/beta2 (Rattus norvegicus, UniProt P09483+P12390), sequence (P09483 whole entry): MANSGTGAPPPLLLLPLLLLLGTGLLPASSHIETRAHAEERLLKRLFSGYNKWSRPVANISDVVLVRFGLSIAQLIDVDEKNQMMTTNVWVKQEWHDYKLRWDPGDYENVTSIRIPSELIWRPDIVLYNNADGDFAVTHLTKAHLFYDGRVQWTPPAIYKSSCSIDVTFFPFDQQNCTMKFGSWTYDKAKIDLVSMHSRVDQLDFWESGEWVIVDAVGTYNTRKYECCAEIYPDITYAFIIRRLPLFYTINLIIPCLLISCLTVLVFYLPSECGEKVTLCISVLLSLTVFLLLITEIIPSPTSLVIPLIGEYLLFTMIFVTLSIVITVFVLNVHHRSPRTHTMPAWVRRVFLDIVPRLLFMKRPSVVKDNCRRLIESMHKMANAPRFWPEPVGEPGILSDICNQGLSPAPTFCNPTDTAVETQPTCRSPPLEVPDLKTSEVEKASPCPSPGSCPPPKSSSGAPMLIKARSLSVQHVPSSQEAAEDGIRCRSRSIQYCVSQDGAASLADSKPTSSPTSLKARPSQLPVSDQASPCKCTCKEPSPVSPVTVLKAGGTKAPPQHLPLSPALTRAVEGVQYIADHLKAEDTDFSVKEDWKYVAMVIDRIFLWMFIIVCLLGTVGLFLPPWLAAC
Neuronal acetylcholine receptor; alpha4/beta2 (Rattus norvegicus, UniProt P09483+P12390), sequence (P12390 whole entry): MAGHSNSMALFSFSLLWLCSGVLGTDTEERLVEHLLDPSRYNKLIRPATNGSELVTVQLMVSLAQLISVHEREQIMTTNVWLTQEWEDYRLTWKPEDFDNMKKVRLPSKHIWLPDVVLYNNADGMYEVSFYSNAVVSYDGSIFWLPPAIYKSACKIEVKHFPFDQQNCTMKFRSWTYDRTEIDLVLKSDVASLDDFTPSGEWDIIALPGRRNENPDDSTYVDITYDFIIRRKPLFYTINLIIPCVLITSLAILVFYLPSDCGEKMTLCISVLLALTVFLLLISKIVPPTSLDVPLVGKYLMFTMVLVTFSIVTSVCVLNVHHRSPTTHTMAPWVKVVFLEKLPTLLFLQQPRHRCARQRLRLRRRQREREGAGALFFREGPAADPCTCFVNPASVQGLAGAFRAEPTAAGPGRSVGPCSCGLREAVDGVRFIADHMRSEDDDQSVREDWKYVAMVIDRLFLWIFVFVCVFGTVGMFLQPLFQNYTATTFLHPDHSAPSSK
The subject of experiment [3] is Mus musculus. The experiment can be described thus: Antinociceptive activity in mouse by tail flick assay at 10 mg/kg. Type of experiment: functional. A digest of the protocol:
(§2)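 Mouse tail-flick: tail exposed to a heat lamp and flick latency recorded. A control latency (2-4 s) was taken before treatment and a test latency after drug. Response given as %MPE = (test - control)/(maximum - control) × 100. ED50 with 95% confidence limits from unweighted least-squares linear regression.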
(In general: In hot-plate and tail-flick tests a longer latency is read as antinociception.)

In experiment [4] the test system is Mus musculus. The experiment can be described thus: Antinociceptive activity in mouse by hot plate assay at 10 mg/kg, sc after 5 mins. Type of experiment: functional. The note with it: route subcutaneous. A digest of the protocol:
(§3)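 Mouse hot-plate at 55.0 °C in a 10-cm glass cylinder. Two control latencies were taken ≥10 min apart (normal 8-12 s), scored by jumping or paw licking. Mice were tested 5 min after sc injection. Response given as %MPE = (test - control)/(maximum - control) × 100.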

For experiment [5], the species on record is Mus musculus. As to the kind of experiment: Spontaneous activity in mouse. Type of experiment: functional. The procedure, abridged:
(§4)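 Mice placed in individual photocell activity cages 5 min after sc injection (0.9% saline vehicle). Photocell beam interruptions were counted over the next 10 min.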

Experiment [6] is filed under the species Mus musculus. The experiment can be described thus: Antagonist effect against nicotine-induced antinociceptive activity in mouse by tail flick assay. Type of experiment: functional.
The species named for experiment [7] is Mus musculus. As to the kind of experiment: Antagonist effect on nicotine-induced antinociceptive activity in mouse by hot plate assay. Type of experiment: functional.
Experiment [8] has as its system Rattus norvegicus. The experiment can be described thus: Agonist activity on nicotine discrimination in rat at 3 mg/kg by lever press assay. Format: functional. A digest of the protocol:
(§5)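 Substitution tests were 15-min sessions starting 10 min after sc injection, with either lever reinforced. A rat was tested only if it made ≥80% injection-appropriate responses on the prior training day. Readouts: % nicotine-lever responding and response rate.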

Experiment [9] deals with Rattus norvegicus. As to the kind of experiment: Antagonist activity on nicotine discrimination in rat at 3 mg/kg by lever press assay. Format: functional. Further details: scale not given: the % may be the effect or the level left. A digest of the protocol: (§6)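 Pretreatment with the test dose sc was followed 10 min later by 0.4 mg/kg (-)-nicotine, then a 15-min test session. Readouts: % nicotine-lever responding and response rate.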

For experiment [10], the system named is Mus musculus. The experiment can be described thus: Antinociceptive activity in mouse by tail flick assay at 1 mg/kg. Type of experiment: functional. The procedure, abridged:
as §2

The test system of experiment [11] is Mus musculus. The experiment can be described thus: Antagonist effect on nicotine-induced antinociceptive activity in mouse by tail flick assay at […]. Format: functional. Further details: scale not given: the % may be the effect or the level left.
Experiment [12] concerns Mus musculus. As to the kind of experiment: Antinociceptive activity in mouse by hot plate assay at 1 mg/kg, sc after 5 mins. Format: functional. The note with it: route subcutaneous. A digest of the protocol:
as §3

The test system of experiment [13] is Mus musculus. As to the kind of experiment: Antagonist effect on nicotine-induced antinociceptive activity in mouse by hot plate assay at […]. Set-up: scale not given: the % may be the effect or the level left. Type of experiment: functional.
Experiment [14] relates to Mus musculus. As to the kind of experiment: Antagonist effect on nicotine-induced hypothermia in mouse at […]. Further details: scale not given: the % may be the effect or the level left. Format: functional.
For experiment [15], the target named is T1, Neuronal acetylcholine receptor; alpha4/beta2 (Homo sapiens, UniProt P17787+P43681). The experiment can be described thus: Intrinsic activity at human alpha-4-beta-2 nACHR in SH-EP1 cells relative to ACh. Type of experiment: functional, cell-based.
T1 sequence (P17787 whole entry): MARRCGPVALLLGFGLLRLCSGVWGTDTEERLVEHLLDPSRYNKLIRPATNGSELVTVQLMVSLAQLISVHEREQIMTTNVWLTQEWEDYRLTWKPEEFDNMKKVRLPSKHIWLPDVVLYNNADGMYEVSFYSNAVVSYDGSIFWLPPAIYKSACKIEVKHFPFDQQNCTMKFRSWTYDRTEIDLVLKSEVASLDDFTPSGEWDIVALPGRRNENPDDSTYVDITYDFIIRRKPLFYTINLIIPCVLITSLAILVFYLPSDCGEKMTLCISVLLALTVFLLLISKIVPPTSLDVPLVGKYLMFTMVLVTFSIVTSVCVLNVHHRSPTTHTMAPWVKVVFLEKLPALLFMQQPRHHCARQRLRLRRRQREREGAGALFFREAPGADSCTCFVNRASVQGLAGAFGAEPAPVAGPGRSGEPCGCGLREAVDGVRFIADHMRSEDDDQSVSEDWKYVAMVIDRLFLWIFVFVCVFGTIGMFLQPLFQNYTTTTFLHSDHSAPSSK
T1 sequence (P43681 whole entry): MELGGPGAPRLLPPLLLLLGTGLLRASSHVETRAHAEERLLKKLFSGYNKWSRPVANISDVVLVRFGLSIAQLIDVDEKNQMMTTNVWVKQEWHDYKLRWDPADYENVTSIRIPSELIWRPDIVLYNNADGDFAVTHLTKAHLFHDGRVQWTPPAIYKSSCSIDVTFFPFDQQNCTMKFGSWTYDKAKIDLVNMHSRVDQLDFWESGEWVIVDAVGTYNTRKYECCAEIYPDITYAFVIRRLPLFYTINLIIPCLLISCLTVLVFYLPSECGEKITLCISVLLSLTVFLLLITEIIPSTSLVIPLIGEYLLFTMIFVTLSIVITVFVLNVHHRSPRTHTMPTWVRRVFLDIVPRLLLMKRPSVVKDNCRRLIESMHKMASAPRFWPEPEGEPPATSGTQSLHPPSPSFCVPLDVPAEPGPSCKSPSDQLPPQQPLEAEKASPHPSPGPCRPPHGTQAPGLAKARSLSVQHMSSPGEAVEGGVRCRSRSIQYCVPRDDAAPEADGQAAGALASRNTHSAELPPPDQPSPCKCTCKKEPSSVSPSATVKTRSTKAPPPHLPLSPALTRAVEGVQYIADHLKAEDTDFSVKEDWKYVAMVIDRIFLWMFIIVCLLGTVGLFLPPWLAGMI
Experiment [16] deals with Rattus norvegicus. As to the kind of experiment: Agonist activity on nicotine discrimination in rat at 0.56 mg/kg by lever press assay. Format: functional. A digest of the protocol: as §5
The subject of experiment [17] is Rattus norvegicus. As to the kind of experiment: Antagonist activity on nicotine discrimination in rat at 0.3 mg/kg by lever press assay. Format: functional. Further details: scale not given: the % may be the effect or the level left. The procedure, abridged: as §6
Experiment [18] concerns the target T1, Neuronal acetylcholine receptor; alpha4/beta2. The experiment can be described thus: Agonist activity at human alpha-4-beta-2 nACHR in SH-EP1 cells by patch-clamp assay at 10 uM. Format: functional, cell-based. Background: In patch-clamp work, channel activity is measured electrically.
For experiment [19] the target is unchanged. As to the kind of experiment: Antagonist activity at human alpha-4-beta-2 nACHR in SH-EP1 cells by patch-clamp assay at 10 uM. Format: functional, cell-based. Set-up: scale not given: the % may be the effect or the level left.
Experiment [20] deals with T2, Neuronal acetylcholine receptor; alpha3/beta4 (Rattus norvegicus) (UniProt P04757+P12392). The experiment can be described thus: Agonist activity at rat alpha3beta4 nACHR in HEK293 cells by patch-clamp assay at 10 uM. Format: functional, cell-based.
The target in experiment [21] is T2, Neuronal acetylcholine receptor; alpha3/beta4 (Rattus norvegicus). As to the kind of experiment: Antagonist activity at rat alpha-3-beta-4 nACHR in HEK293 cells by patch-clamp assay at 10 uM. Type of experiment: functional, cell-based. Set-up: scale not given: the % may be the effect or the level left.
Experiment [22] has as its target Neuronal acetylcholine receptor subunit alpha-7 (Homo sapiens) (UniProt P36544). The experiment can be described thus: Displacement of [125I]iodoMLA from alpha-7 nACHR at 10 uM. The following applies: Rattus norvegicus.
Experiment [23] concerns the target T1, Neuronal acetylcholine receptor; alpha4/beta2. The experiment can be described thus: Activity at human alpha-4-beta-2 nACHR assessed as inhibition of ACh-induced current in SH-EP1 cells at 40 uM. Type of experiment: functional, cell-based. Set-up: scale not given: the % may be the effect or the level left.
In experiment [24] the test system is Mus musculus. As to the kind of experiment: Antinociceptive activity in mouse by tail flick assay at 10 ug administered intrathecally. Format: functional, organism-based. A digest of the protocol:
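Tail-flick latency to a heat lamp in mice after intrathecal injection of 10 µg/mouse.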

Experiment [25] concerns Mus musculus. The experiment can be described thus: Spontaneous activity in mouse at 5 mg/kg. Type of experiment: functional. A digest of the protocol: as §4
In experiment [26] the test system is Mus musculus. The experiment can be described thus: Hypothermia in mouse at 5 mg/kg. Type of experiment: functional, organism-based. Set-up: dose 5 mg/kg. The procedure, abridged:
as §1

The species named for experiment [27] is Mus musculus. As to the kind of experiment: Antinociceptive activity in mouse by tail flick assay.
Experiment [28] deals with Mus musculus. The experiment can be described thus: Antinociceptive activity in sc dosed mouse by hot plate assay after 5 mins.

Neuronal acetylcholine receptor subunit alpha-7 (Homo sapiens), sequence (P36544 whole entry): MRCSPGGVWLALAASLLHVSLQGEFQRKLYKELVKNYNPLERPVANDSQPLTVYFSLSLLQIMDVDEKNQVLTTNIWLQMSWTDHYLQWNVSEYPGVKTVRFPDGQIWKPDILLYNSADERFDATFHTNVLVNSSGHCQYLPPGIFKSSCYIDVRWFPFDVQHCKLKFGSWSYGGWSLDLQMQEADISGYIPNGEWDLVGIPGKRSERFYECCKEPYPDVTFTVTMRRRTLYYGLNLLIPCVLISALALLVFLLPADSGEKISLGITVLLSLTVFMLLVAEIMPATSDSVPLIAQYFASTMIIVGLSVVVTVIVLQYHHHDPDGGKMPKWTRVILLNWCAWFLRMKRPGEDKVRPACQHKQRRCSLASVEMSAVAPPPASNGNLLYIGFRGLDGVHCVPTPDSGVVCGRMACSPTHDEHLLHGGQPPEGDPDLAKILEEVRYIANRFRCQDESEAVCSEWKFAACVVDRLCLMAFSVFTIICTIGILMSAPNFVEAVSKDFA

As for `c1cc2c(cn1)C1CCC(CC2)N1` (racemic), the ED50 in the experiment listed under Mus musculus [1] (Mus musculus, read-out: ED50) came out at 1600 µg/kg; in the experiment filed under Mus musculus [5] (Mus musculus, read-out: ED50) it was 2600 µg/kg. The affinity in experiment [2], expressed as Ki, was 6.1 nM. Besides, the Activity in the experiment with Mus musculus [3] is on record as 12%; with Mus musculus [4], 2%; with Rattus norvegicus [8] it was 17%; in the experiment on Rattus norvegicus [9], 84%. Further, the AD50 in the experiment filed under Mus musculus [6] was determined as 5 µg/kg; in the experiment listed under Mus musculus [7], 1000 µg/kg.
With `c1cc2c(cn1)C1CCC(CC2)N1` (single isomer, unassigned; (+)) [listing 1 of 2 here], the ED50 in the experiment filed under Mus musculus [1] was 2900 µg/kg; in the experiment filed under Mus musculus [5], 2000 µg/kg. This molecule came in with a Ki in [2] of 1.29 nM. For the same molecule, the Activity was 8% with Mus musculus [10]; 0% in the experiment with Mus musculus [11]; 8% in the experiment on Mus musculus [12]; 5% in the experiment on Mus musculus [13]; 0% in the experiment with Mus musculus [14]; 44.5% with Rattus norvegicus [16]. Further, the Activity in the experiment on Rattus norvegicus [17] is given as 96%. Further, the EC50 in experiment [15] worked out at 5500 nM.
On to `c1cc2c(cn1)C1CCC(CC2)N1` (single isomer, unassigned; (+)) [listing 2 of 2 here], for which the Activity in [18] was 28%; in experiment [19], 117%; in [20] it was 13%; in experiment [21] it was 101%; in [15] it was 17%; in experiment [23] it was 10%. The molecule further came in with an inhibition in [22] below 50%. Moreover, in the experiment on Mus musculus [24], the outcome was inactive.
Turning to `c1cc2c(cn1)C1CCC(CC2)N1` (single isomer, unassigned; (-)) [listing 1 of 2 here], in experiment [2], the affinity, expressed as Ki, was 350 nM. The Activity in the experiment with Mus musculus [10] amounted to 2%; in the experiment on Mus musculus [12], 2%; in the experiment with Mus musculus [25], 10%; with Rattus norvegicus [8], 23.8%. The AD50 in the experiment listed under Mus musculus [6] came to 0.07 µg/kg; in the experiment filed under Mus musculus [7] it was 0.8 µg/kg.
Take `c1cc2c(cn1)C1CCC(CC2)N1` (single isomer, unassigned; (-)) [listing 2 of 2 here]: the outcome in the experiment with Mus musculus [26] was Active. Further, the Activity in experiment [18] was determined as 0%; in [19], 89%; in experiment [20] it was 0.9%; in experiment [21] it was 93%. For the same molecule, in experiment [22], the inhibition came to 50%. The outcome with Mus musculus [24] was inactive.
For the molecule `Clc1ccc([C@@H]2C[C@H]3CC[C@@H]2N3)cn1` [(+)-EPIBATIDINE], the ED50 in the experiment filed under Mus musculus [1] (Mus musculus, read-out: ED50) came to 4 µg/kg; in the experiment listed under Mus musculus [27], 0.6 µg/kg; in the experiment with Mus musculus [28], 4 µg/kg; in the experiment filed under Mus musculus [5] (Mus musculus, read-out: ED50), 1 µg/kg.
For the molecule `Clc1ccc([C@H]2C[C@@H]3CC[C@H]2N3)cn1` [(-)-EPIBATIDINE], the ED50 came out at 4 µg/kg in the experiment filed under Mus musculus [1] (Mus musculus, read-out: ED50); 6 µg/kg in the experiment filed under Mus musculus [27]; 4 µg/kg in the experiment on Mus musculus [28]; 1 µg/kg in the experiment filed under Mus musculus [5] (Mus musculus, read-out: ED50).
For `CN1CCC[C@H]1c1cccnc1` [NICOTINE], the ED50 in the experiment filed under Mus musculus [1] (Mus musculus, read-out: ED50) was 1000 µg/kg; in the experiment filed under Mus musculus [27], 1300 µg/kg; in the experiment with Mus musculus [28] it was 650 µg/kg; in the experiment filed under Mus musculus [5] (Mus musculus, read-out: ED50) it was 500 µg/kg.
`CN1CCC[C@@H]1c1cccnc1` [R-NICOTINE]: the ED50 was 7600 µg/kg in the experiment filed under Mus musculus [1] (Mus musculus, read-out: ED50); 8000 µg/kg in the experiment listed under Mus musculus [27]; 3900 µg/kg in the experiment on Mus musculus [28]; 2900 µg/kg in the experiment filed under Mus musculus [5] (Mus musculus, read-out: ED50).

For orientation: ED50 means the midpoint of the dose-response relation. Broadly, the Ki is the dissociation constant of the complex between target and ligand, obtained from inhibition or displacement. In general, EC50 refers to the concentration that produces a half-maximal response. Usually inhibition stands for the change of the read-out against control, counted positive when it falls.
